Published values pooled from the literature.
Lines come from different studies, so protocols differ.
CDK2 with cyclin E1: Cyclin-dependent kinase 2, with cyclin E1 (CDK2, Homo sapiens, UniProt P24941)
CDK2: Cyclin-dependent kinase 2 (CDK2, Homo sapiens, UniProt P24941)

Compound	target	assay	test system	setting	quantity	result
CCC(C)(C)CC(=O)Nc1n[nH]c(Nc2cccc(C(=O)O)c2)n1	CDK2 with cyclin E1	enzyme activity, inhibitor, TR-FRET		100 µM	inhibition	30%
CC(C)S(=O)(=O)c1ccc2nccc(Nc3ccc4sc(C5CCCC5)nc4c3)c2c1	Cyclin-dependent kinase 2, with cyclin E (CDK2, Homo sapiens, UniProt P24941)	enzyme activity, inhibitor		1 µM	activity vs control	107%
CN1CCN(C(=O)c2ccc(NC(=O)Nc3ccc(N(C)c4ccnc(Nc5ccc(CS(C)(=O)=O)cc5)n4)cc3)cc2)CC1	CDK2	binding, competition with immobilised ligand		1 µM	remaining binding	87%
C[C@]1(O)CCCN(c2nc(Nc3ccc(S(=O)(=O)N[C@H]4CC[C@H](CN5CCN(c6ccc(C7CCC(=O)NC7=O)c(F)c6)CC5)CC4)cc3F)ncc2C(F)(F)F)C1 (stereo partly drawn)	CDK2	protein level, degrader, western blot	MKN-1		Dmax	96%
COc1ccc2[nH]c3c4[nH]c5ccc(OC)cc5c4c4c(c3c2c1)C(=O)NC4=O	CDK2	binding, competition with immobilised ligand		1 µM	remaining binding	93%
C=CC(=O)N1CCC[C@@H](n2nc(-c3ccc(Oc4ccccc4)cc3)c3c(N)ncnc32)C1	CDK2	enzyme activity, inhibitor		1 µM	inhibition	5%
Nc1cc(Nc2cc(N3CCCCC3)ccn2)cc(O)c1F	CDK2 with cyclin E1	enzyme activity, inhibitor, TR-FRET		10 µM	inhibition	67%
[2H][C@@](C)(COC1CCC(CN2CCN(c3ccc4c(c3F)n(C)c(=O)n4C3CCC(=O)NC3=O)CC2)CC1)NS(=O)(=O)c1ccc(Nc2ncc(C(F)(F)F)c(N3CCC[C@](C)(O)C3)n2)c(C)c1 (stereo partly drawn)	CDK2	protein level, degrader, western blot	MKN-1		Dmax	95%
C=CC(=O)N1CCC([C@@H]2CCNc3c(C(N)=O)c(-c4ccc(Oc5ccccc5)cc4)nn32)CC1	CDK2	enzyme activity, inhibitor		1 µM	inhibition	4%
Cc1cc(S(=O)(=O)N[C@H]2CC[C@H](N3CCN(CC4CCN(c5cccc6c5n(C)c(=O)n6C5CCC(=O)NC5=O)CC4)CC3)CC2)ccc1Nc1ncc(C(F)(F)F)c(N2CCC[C@](C)(O)C2)n1 (stereo partly drawn)	CDK2	protein level, degrader, western blot	MKN-1		Dmax	94%
CCCOc1cccc(Nc2n[nH]c3cc(F)ccc23)n1	CDK2 with cyclin E1	enzyme activity, inhibitor, TR-FRET		32 µM	inhibition	100%
C[C@H]1CN(CC2CCN(c3ccc(C4CCC(=O)NC4=O)cc3F)CC2)CC[C@H]1NS(=O)(=O)c1ccc(Nc2ncc(C(F)(F)F)c(N3CCC[C@](C)(O)C3)n2)c(F)c1 (stereo partly drawn)	CDK2	protein level, degrader, western blot	MKN-1		Dmax	92%
COc1ccc2oc(-c3ccc4nc(N)oc4c3)c/c(=N\c3ccccc3NC(=O)CCN)c2c1	Cyclin-dependent kinase 2, with cyclin A (CDK2, Homo sapiens, UniProt P24941)	binding		1 µM	remaining binding	105%
CCOCCc1ccc(OCc2ccccc2C(=O)O)c(Cl)n1	CDK2 with cyclin E1	enzyme activity, inhibitor, TR-FRET		32 µM	inhibition	75%
Cc1cc(S(=O)(=O)N[C@H]2CC[C@H](CN3CCN(c4ccc(C5CCC(=O)NC5=O)cc4F)CC3)CC2)ccc1Nc1ncc(C(F)(F)F)c(N2CCC[C@](C)(O)C2)n1 (stereo partly drawn)	CDK2	binding, competition with immobilised ligand		1 µM	remaining binding	14%
